Assay results pooled from the literature.
Each line is one published result; the experiments were not run side by side.
Organism: Pseudomonas aeruginosa
Observed: microbial growth

For `CC1(C)S[C@@H]2[C@H](NC(=O)C(C(=O)O)c3ccccc3)C(=O)N2[C@H]1C(=O)O` (some centres unmarked), the MIC was over 200 µM (broth dilution; CMCC10104).
`CCCCCCC/C=C/C(=O)N1C(=O)/C(=C(/C)O)C(=O)C1CCC(=O)O` (centres unmarked) has an MIC of over 200 µg/mL (PA01).
With `CN(C)[C@@H]1C(O)=C(C(N)=O)C(=O)[C@@]2(O)C(O)=C3C(=O)c4c(O)cncc4C[C@H]3C[C@@H]12.Cl.Cl` the MIC was 8 µg/mL (broth dilution; ATCC27853).
For `COc1c(C)c(OC(=O)c2ccccc2)c(C)c(O)c1C(=O)/C=C/c1ccccc1`, the MIC was 5000 µg/mL (broth dilution; ATCC27853).
With `CC1(C)SC2C(NC(=O)C(NC(=O)C3=C(O)C4(CC4)NC3=O)c3ccccc3)C(=O)N2C1C(=O)O` (centres unmarked) the MIC was 25 µg/mL.
With `CC(C)Oc1c(NC(=O)c2ccc(NC(=O)[C@H](CC(N)=O)NC(=O)c3ccc(NC(=O)c4cccc([N+](=O)[O-])c4)cc3)cc2)ccc(C(=O)Nc2ccc(C(=O)O)cc2)c1O` the MIC was over 64 µg/mL (PA14).
`O=[N+]([O-])c1ccc(-c2nc3cc(F)ccc3[nH]2)o1` gave an MIC of over 64 µg/mL (broth dilution; ATCC27853).
For `O=c1[nH]cc(F)c(=O)[nH]1`, the MIC was 4 µg/mL (broth dilution; 24 h).
The MIC of `C[C@@H](O)[C@H]1C(=O)N2C(C(=O)O)=C(S[C@@H]3CN[C@H](C(=O)N(C)C)C3)[C@H](C)[C@H]12` is reported as 1.3 µM.
With `CN(C)c1ccc(-c2ccc3cc4c(c(O)c3c2)C(=O)C2=C(O)[C@]3(O)C(=O)C(C(N)=O)=C(O)[C@@H](N(C)C)[C@@H]3C[C@@H]2C4)cc1` the MIC was 32 µg/mL (broth dilution; ATCC27853).
With `Brc1ccc(NCc2ccc(Oc3ccccn3)cc2)cc1` the MIC was over 25 µg/mL.
For `CC(C)Oc1c(NC(=O)c2ccc(NC(=O)[C@H](CC(N)=O)NC(=O)c3ccc(NC(=O)Cc4ccc(C#N)cc4)cc3)cc2)ccc(C(=O)Nc2ccc(C(=O)O)cc2)c1O`, the MIC was over 64 µg/mL (PA14).
With `Cn1c(SCc2ccc(Cl)cc2)nnc1-c1cncc(C#Cc2ccccc2)c1` the MIC was at least 20 µg/mL.
For `CC(C)Oc1c(NC(=O)c2ccc(NC(=O)[C@H](CC(N)=O)NC(=O)c3ccc(NC(=O)c4ccc(C#N)cc4)cc3)cc2)ccc(C(=O)O)c1O`, the MIC was over 64 µg/mL (PA14).
For `O=C(CCc1cc(O)c(O)c(O)c1)NCCCCCCCC[P+](c1ccccc1)(c1ccccc1)c1ccccc1.[Br-]`, the MIC was over 32 µg/mL (broth dilution; ATCC27853; 18 h).
`CCCCCCC/C=C/C(=O)N1C(=O)/C(=C(\O)c2ccccc2)C(=O)C1CC(C)C` (centres unmarked) has an MIC of over 200 µg/mL (PA01).
With `O=C(O)c1cn(C2CC2)c2cc(N3CCNCC3)c(F)cc2c1=O` the MIC was 9.43 µM (broth dilution; 24 h).
`CC(C)Oc1c(NC(=O)c2ccc(NC(=O)[C@H](CC(N)=O)NC(=O)c3ccc(NC(=O)c4cccc(N)c4)cc3)cc2)ccc(C(=O)Nc2ccc(C(=O)O)cc2)c1O` gave an MIC of over 64 µg/mL (PA14).
For `CN(C)[C@@H]1C(O)=C(C(N)=O)C(=O)[C@@]2(O)C(O)=C3C(=O)c4c(O)c(-c5ccccc5)nc(Cl)c4C[C@H]3C[C@@H]12.Cl`, the MIC was over 32 µg/mL (broth dilution; ATCC27853).
`CCCCCCC/C=C/C(=O)N1C(=O)/C(=C(/C)O)C(=O)C1CO` (centres unmarked) has an MIC of over 200 µg/mL (PA01).
The MIC of `CN(C)[C@@H]1C(O)=C(C(N)=O)C(=O)[C@@]2(O)C(O)=C3C(=O)c4c(cnc(-c5ccccc5)c4O)C[C@H]3C[C@@H]12.Cl.Cl` is reported as over 32 µg/mL (broth dilution; ATCC27853).
`Brc1cccc(NCc2ccc(Oc3ccccn3)cc2)c1` gave an MIC of over 50 µg/mL.
For `CC(C)Oc1c(NC(=O)c2ccc(NC(=O)[C@H](CC(N)=O)NC(=O)c3ccc(C#Cc4ccc(C#N)cc4)cc3)cc2)ccc(C(=O)Nc2ccc(C(=O)O)cc2)c1O`, the MIC was over 64 µg/mL (PA14).
`COc1c(C)c(OS(=O)(=O)c2ccc3ccccc3c2)c(C)c(O)c1C(=O)/C=C/c1ccccc1` has an MIC of 5000 µg/mL (broth dilution; ATCC27853).
`[H]/N=C(/N)N[C@H]1[C@H](O)[C@@H](O)[C@H](O[C@@H]2O[C@@H](C)[C@](O)(C=O)[C@H]2O[C@@H]2O[C@@H](CO)[C@H](O)[C@@H](O)[C@@H]2NC)[C@@H](N/C(N)=N\[H])[C@@H]1O` has an MIC of 64 µg/mL (broth dilution; PAO1).
`CC1=NN(CNc2ccccc2)C(=O)C1=NNn1c(-c2ccccc2)nc2ccccc2c1=O` has an MIC of 111 µM (broth dilution; 24 h).
For `CC(C)(C)Oc1ccc(CC2NC(=O)C(C(=O)NC(C(=O)NC3C(=O)N4C3SC(C)(C)C4C(=O)O)c3ccccc3)=C2O)cc1` (centres unmarked), the MIC was 12.5 µg/mL.
`O=C(CCCCCC[P+](c1ccccc1)(c1ccccc1)c1ccccc1)Nc1cc(O)c(O)c(O)c1.[Br-]` gave an MIC of over 32 µg/mL (broth dilution; ATCC27853; 18 h).
For `CCCCCCC/C=C/C(=O)N1C(=O)/C(=C(\O)C2CCNCC2)C(=O)C1CC(C)C` (centres unmarked), the MIC was 25 µg/mL (PA01).
`Fc1ccccc1NCc1ccc(Oc2ccccn2)cc1` gave an MIC of over 25 µg/mL.
For `CN(C)[C@@H]1C(O)=C(C(N)=O)C(=O)[C@@]2(O)C(O)=C3C(=O)c4c(O)cnc(Cl)c4C[C@H]3C[C@@H]12.Cl`, the MIC was over 32 µg/mL (broth dilution; ATCC27853).
`CC1=NN(CNc2ccccc2[N+](=O)[O-])C(=O)C1=NNn1c(-c2ccccc2)nc2ccccc2c1=O` has an MIC of 50.4 µM (broth dilution; 24 h).
For `O=C(Nc1ccc([N+](=O)[O-])cc1F)c1ccccc1O`, the MIC was over 64 µg/mL (broth dilution; ATCC27853).
`COc1c2c(c(O)c3cc(CN(C)C)ccc13)C(=O)C1=C(O)[C@]3(O)C(=O)C(C(N)=O)=C(O)[C@@H](N(C)C)[C@@H]3C[C@@H]1C2` has an MIC of 16 µg/mL (broth dilution; ATCC27853).
`COc1c(C)c(OC(=O)c2ccc(C)cc2)c(C)c(O)c1C(=O)/C=C/c1ccccc1` gave an MIC of 5000 µg/mL (broth dilution; ATCC27853).
`Cc1ccc2nc(-c3ccc([N+](=O)[O-])cc3)n(Cc3ccccc3)c2c1` gave an MIC of 128 µg/mL (broth dilution; ATCC27853).
`Cc1ccc(C)n1-c1ccc(-c2nnco2)cc1` gave an MIC of 4 µg/mL (broth dilution; ATCC10145; 18 h).
The MIC of `CC1COc2c(N3CCN(C)CC3)c(F)cc3c(=O)c(C(=O)O)cn1c23` (centres unmarked) is reported as 1 µg/mL (broth dilution; PAO1).
`O=C(CCc1ccc(O)c(O)c1)NCCCCCCCC[P+](c1ccccc1)(c1ccccc1)c1ccccc1.[Br-]` gave an MIC of over 32 µg/mL (broth dilution; ATCC27853; 18 h).
The MIC of `C[C@H]1COc2c(N3CCN(C)CC3)c(F)cc3c(=O)c(C(=O)O)cn1c23` is reported as 138 µM (broth dilution).
With `CN(C)[C@@H]1C(O)=C(C(N)=O)C(=O)[C@@]2(O)C(O)=C3C(=O)c4c(cc5ccc(-c6cccnc6)cc5c4O)C[C@H]3C[C@@H]12` the MIC was 32 µg/mL (broth dilution; ATCC27853).
`CC(C)Oc1c(NC(=O)c2ccc(NC(=O)[C@H](CC(N)=O)NC(=O)c3ccc(NC(=O)c4ccc(C#N)cc4)cc3)cc2)ccc(C(=O)Nc2ccc(C(=O)O)cc2)c1O` has an MIC of 2 µg/mL (PA14).
The MIC of `Cc1ccc(C)n1-c1ccc(-c2nnc(-c3ccc(O)cc3)[nH]2)cc1` is reported as 250 µg/mL (broth dilution; ATCC10145; 18 h).
`CC1(C)SC2C(NC(=O)C(NC(=O)C3=C(O)C(Cc4ccc(F)cc4)NC3=O)c3ccccc3)C(=O)N2C1C(=O)O` (centres unmarked) has an MIC of 25 µg/mL.
`O=[N+]([O-])c1ccc(-c2nc3ccccc3n2Cc2ccccc2)cc1` gave an MIC of 128 µg/mL (broth dilution; ATCC27853).
The MIC of `CN(C)[C@@H]1C(O)=C(C(N)=O)C(=O)[C@@]2(O)C(O)=C3C(=O)c4c(O)c(NCC(C)(C)CN5CCCC5)nc(Cl)c4C[C@H]3C[C@@H]12.Cl` is reported as 32 µg/mL (broth dilution; ATCC27853).
The MIC of `CC(C)Oc1c(NC(=O)c2ccc(NC(=O)[C@H](CC(N)=O)NC(=O)c3ccc(NC(=O)c4ccc(C#N)cc4)cc3)cc2)ccc(C(=O)Nc2ccncc2)c1O` is reported as over 64 µg/mL (PA14).
`CCCCCCC#Cc1cncc(-c2nnc(SCc3ccc(Cl)c(F)c3)n2C)c1` has an MIC of at least 20 µg/mL.
For `CC(C)Oc1c(NC(=O)c2ccc(NC(=O)[C@H](CC(N)=O)NC(=O)c3ccc(NC(=O)c4cc(=O)c(O)c[nH]4)cc3)cc2)ccc(C(=O)Nc2ccc(C(=O)O)cc2)c1O`, the MIC was over 64 µg/mL (PA14).
`Cc1cc(=O)[nH]n1C(=O)c1ccc(-n2c(C)ccc2C)cc1` gave an MIC of 250 µg/mL (broth dilution; ATCC10145; 18 h).
